Source: ChEMBL document CHEMBL1127783, “Sugar-linked dithiocarbamates as modulators of metabolic and genotoxic properties of N-nitroso compounds” (J Med Chem, 1994)
Values joined by “and” are separate entries in the source; they are usually repeats but may differ in a detail not shown here. Equal values may be shown once.

Experiments:
Rattus norvegicus [1] = test: Tested for cumulative urinary excretion following intraperitoneal dose of 100 mg/kg in rat at 0-8 h; format: functional, Urine
Procedure, shortened: (§1)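 Rats (five per group) were given a single 100 mg/kg dose ip or as an iv bolus. Each was housed alone in a metabolism cage, and urine was collected over 0–8 h and 8–24 h. Parent compound and the monosaccharide-linked metabolite in urine were quantified and reported as cumulative % of dose, mean ± SD.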

Rattus norvegicus [2] = test: Tested for cumulative urinary excretion following intravenous bolus dose of 100 mg/kg in rat at 8-24 h; format: functional, Urine; procedure, shortened: as §1
Rattus norvegicus [3] = test: Tested for cumulative urinary excretion following intraperitoneal dose of 100 mg/kg in rat at 0-8 hr was recovered; format: functional, Urine; procedure, shortened: as §1
Rattus norvegicus [4] = test: Tested for cumulative urinary excretion following intraperitoneal dose of 100 mg/kg in rat at 8-24 h; format: functional, Urine; procedure, shortened: as §1
Rattus norvegicus [5] = test: Tested ex vivo for analysis of DNA single-strand breaks in primary rat hepatocyte by oral treatment of NaCl during second gavage, 2 hr after first gavage.; format: functional
Procedure, shortened: (§2)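 Fasted rats given a first gavage of 0.5 mmol/kg test agent or saline, then NDEA (1.4 mg/kg) or saline by a second gavage 2 h later, both in 10 mL NaCl/kg. At 1 h after the second gavage, hepatocytes were isolated by two-step in situ perfusion under metophane anaesthesia. Alkaline filter elution: 1.5 × 10⁶ cells/filter, lysis at pH 10 with SDS/proteinase K, ten elution fractions, DNA measured by Hoechst 33258 fluorescence. Readout is control minus treated % DNA retained on filter; n = 6.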

Rattus norvegicus [6] = test: Tested for body weight after intravenous bolus administration of 100 mg/kg in rat 1; format: ADME, organism-based; design: dose 100 mg/kg, route intravenous; details: in vivo
Procedure, shortened: (§3)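 Rats (two per compound) were catheterised in the jugular vein under chloral hydrate. A 100 mg/kg iv bolus was given through the catheter, followed by a saline rinse. Serial blood samples (250–300 μL) were collected into heparinized tubes and centrifuged for plasma. Each rat's plasma concentration–time data were fitted by nonlinear regression to a compartment model to derive AUC, MRT, CL, Vss and phase half-lives. Body weight was recorded for each rat.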

Rattus norvegicus [7] = test: Tested for body weight after intravenous bolus administration of 100 mg/kg in rat 2; format: ADME, organism-based; design: dose 100 mg/kg, route intravenous; details: in vivo; procedure, shortened: as §3
[8] = Tested for half -life alpha after intravenous bolus administration of 100 mg/kg in rat 2; format: ADME, organism-based; design: dose 100 mg/kg, route intravenous; details: in vivo, read-out: T1/2 alpha; procedure, shortened: as §3
Rattus norvegicus [9] = species: Rattus norvegicus; test: Tested in vitro for N-nitrosodimethylamine (NDMA) demethylase activity at 0.1 mM for 2 mM concentration of formaldehyde; format: functional
Procedure, shortened: (§4)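 Liver microsomal fraction from untreated male Sprague–Dawley rats with NADPH-generating system. NDMA substrate 0.1–1 mM; test compound 2–20 mM or DDTC 2 mM added. Formaldehyde and acetaldehyde formed measured as (2,4-dinitrophenyl)hydrazones. Mean ± SD of three separate experiments.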

Rattus norvegicus [10] = test: Tested for cumulative urinary excretion following intravenous bolus dose of 100 mg/kg in rat at 0-8 hr was recovered; format: functional, Urine; procedure, shortened: as §1
Rattus norvegicus [11] = test: Tested for total body clearance (CL) after intravenous bolus administration of 100 mg/kg in rat 1; format: ADME, organism-based; design: dose 100 mg/kg, route intravenous; details: in vivo; procedure, shortened: as §3
Rattus norvegicus [12] = species: Rattus norvegicus; test: Tested in vitro for N-nitrosodimethylamine (NDMA) demethylase activity at 2 mM for 2 mM concentration of acetaldehyde; format: functional; procedure, shortened: as §4
Rattus norvegicus [13] = species: Rattus norvegicus; test: Tested in vitro for N-nitrosodimethylamine (NDMA) demethylase activity at 0.5 mM for 2 mM concentration of formaldehyde; format: functional; procedure, shortened: as §4
Rattus norvegicus [14] = test: Tested for steady state volume of distribution (Vss) after intravenous bolus administration of 100 mg/kg in rat 1; format: ADME, organism-based; design: dose 100 mg/kg, route intravenous; details: in vivo; procedure, shortened: as §3
Rattus norvegicus [15] = test: Tested for total body clearance (CL) after intravenous bolus administration of 100 mg/kg in rat 2; format: ADME, organism-based; design: dose 100 mg/kg, route intravenous; details: in vivo; procedure, shortened: as §3
Rattus norvegicus [16] = test: Tested for steady state volume of distribution (Vss) after intravenous bolus administration of 100 mg/kg in rat 2; format: ADME, organism-based; design: dose 100 mg/kg, route intravenous; details: in vivo; procedure, shortened: as §3
Rattus norvegicus [17] = test: Tested for cumulative urinary excretion following intravenous bolus dose of 100 mg/kg in rat at 8-24 h was recovered; format: functional, Urine; procedure, shortened: as §1
Rattus norvegicus [18] = species: Rattus norvegicus; test: Tested in vitro for N-nitrosodimethylamine (NDMA) demethylase activity at 2 mM for 2 mM concentration of formaldehyde; format: functional; procedure, shortened: as §4
Rattus norvegicus [19] = species: Rattus norvegicus; test: Tested in vitro for N-nitrosodimethylamine (NDMA) demethylase activity at 2 mM for 20 mM concentration of formaldehyde; format: functional; procedure, shortened: as §4
[20] = Tested for half life gamma after intravenous bolus administration of 100 mg/kg in rat 2; format: ADME, organism-based; design: dose 100 mg/kg, route intravenous; details: in vivo, read-out: T1/2 gamma; procedure, shortened: as §3
Rattus norvegicus [21] = species: Rattus norvegicus; test: Tested in vitro for N-nitrosodimethylamine (NDMA) demethylase activity at 2 mM for 5 mM concentration of formaldehyde; format: functional; procedure, shortened: as §4
Rattus norvegicus [22] = test: Tested ex vivo for analysis of DNA single-strand breaks in primary rat hepatocyte by oral treatment of NaCl during first gavage; format: functional; procedure, shortened: as §2
Rattus norvegicus [23] = species: Rattus norvegicus; test: Tested in vitro for N-nitrosodimethylamine (NDMA) demethylase activity at 0.1 mM for 0 mM concentration of formaldehyde; format: functional; procedure, shortened: as §4
Rattus norvegicus [24] = test: Tested ex vivo for analysis of DNA single-strand breaks in primary rat hepatocyte by oral treatment of NDEA during second gavage, 2 hr after first gavage.; format: functional; procedure, shortened: as §2
Rattus norvegicus [25] = test: Tested for area under the curve (AUC) after intravenous bolus administration of 100 mg/kg in rat 2; format: ADME, organism-based; design: dose 100 mg/kg, route intravenous; details: in vivo; procedure, shortened: as §3
Rattus norvegicus [26] = species: Rattus norvegicus; test: Tested in vitro for N-nitrosodimethylamine (NDMA) demethylase activity at 2 mM for 5 mM concentration of acetaldehyde; format: functional; procedure, shortened: as §4
Rattus norvegicus [27] = species: Rattus norvegicus; test: Tested in vitro for N-nitrosodimethylamine (NDMA) demethylase activity at 0.1 mM for 0 mM concentration of acetaldehyde; format: functional; procedure, shortened: as §4
[28] = Tested for half life beta after intravenous bolus administration of 100 mg/kg in rat 2; format: ADME, organism-based; design: dose 100 mg/kg, route intravenous; details: in vivo, read-out: T1/2 beta; procedure, shortened: as §3
Rattus norvegicus [29] = test: Tested ex vivo for analysis of DNA single-strand breaks in primary rat hepatocyte by oral treatment of NDEA during first gavage; format: functional
Rattus norvegicus [30] = test: Tested for cumulative urinary excretion following intraperitoneal dose of 100 mg/kg in rat at 8-24 hr was recovered; format: functional, Urine; procedure, shortened: as §1
Rattus norvegicus [31] = test: Tested for mean residence time (MRT) after intravenous bolus administration of 100 mg/kg in rat 2; format: ADME, organism-based; design: dose 100 mg/kg, route intravenous; details: in vivo; procedure, shortened: as §3
Rattus norvegicus [32] = species: Rattus norvegicus; test: Tested in vitro for N-nitrosodimethylamine (NDMA) demethylase activity at 2 mM for 0 mM concentration of acetaldehyde; format: functional; procedure, shortened: as §4
Rattus norvegicus [33] = test: Tested for mean residence time (MRT) after intravenous bolus administration of 100 mg/kg in rat 1; format: ADME, organism-based; design: dose 100 mg/kg, route intravenous; details: in vivo; procedure, shortened: as §3
Rattus norvegicus [34] = species: Rattus norvegicus; test: Tested in vitro for N-nitrosodimethylamine (NDMA) demethylase activity at 1 mM for 2 mM concentration of formaldehyde; format: functional; procedure, shortened: as §4
[35] = Tested for half -life alpha after intravenous bolus administration of 100 mg/kg in rat 1; format: ADME, organism-based; design: dose 100 mg/kg, route intravenous; details: in vivo, read-out: T1/2 alpha; procedure, shortened: as §3
[36] = Tested for the half life period in phosphate buffer at pH of 7.4; Stable; format: ADME; details: pH 7.4
Rattus norvegicus [37] = test: Tested for cumulative urinary excretion following intravenous bolus dose of 100 mg/kg in rat at 0-8 h; format: functional, Urine; procedure, shortened: as §1
Rattus norvegicus [38] = test: Tested for half life beta after intravenous bolus administration of 100 mg/kg in rat 1; format: ADME, organism-based; design: dose 100 mg/kg, route intravenous; details: in vivo; procedure, shortened: as §3
Rattus norvegicus [39] = species: Rattus norvegicus; test: Tested in vitro for N-nitrosodimethylamine (NDMA) demethylase activity at 0.1 mM for 2 mM concentration of acetaldehyde; format: functional; procedure, shortened: as §4
[40] = Tested for the half life period in alpha glucosidase at pH of 7.4; 9-18 days; format: ADME; details: pH 7.4
Rattus norvegicus [41] = species: Rattus norvegicus; test: Tested in vitro for N-nitrosodimethylamine (NDMA) demethylase activity at 2 mM for 0 mM concentration of formaldehyde; format: functional; procedure, shortened: as §4
Rattus norvegicus [42] = test: Tested for area under the curve (AUC) after intravenous bolus administration of 100 mg/kg in rat 1; format: ADME, organism-based; design: dose 100 mg/kg, route intravenous; details: in vivo; procedure, shortened: as §3
Rattus norvegicus [43] = species: Rattus norvegicus; test: Tested in vitro for N-nitrosodimethylamine (NDMA) demethylase activity at 1 mM for 2 mM concentration of acetaldehyde; format: functional; procedure, shortened: as §4
Rattus norvegicus [44] = species: Rattus norvegicus; test: Tested in vitro for N-nitrosodimethylamine (NDMA) demethylase activity at 0.5 mM for 2 mM concentration of acetaldehyde; format: functional; procedure, shortened: as §4
[45] = Tested for the half life period in beta glucosidase at pH of 7.4; 6-12 days; format: ADME; details: pH 7.4
[46] = Tested for half life gamma after intravenous bolus administration of 100 mg/kg in rat 1; format: ADME, organism-based; design: dose 100 mg/kg, route intravenous; details: in vivo, read-out: T1/2 gamma; procedure, shortened: as §3

half-life [8]: 5.2 min | Clearance (Rattus norvegicus [11]): 1.53 L/h/kg | Vss (Rattus norvegicus [14]): 0.1526 L/kg | Clearance (Rattus norvegicus [15]): 2.53 L/h/kg | Vss (Rattus norvegicus [16]): 0.1848 L/kg | half-life [20]: 129 min | AUC (Rattus norvegicus [25]): 11.4 uM min l-1 | half-life [28]: 23.6 min | MRT (Rattus norvegicus [31]): 43.8 min | MRT (Rattus norvegicus [33]): 59.8 min | half-life [35]: 3.7 min | T1/2 [36]: Stable | T1/2 beta (Rattus norvegicus [38]): 19.3 min | half-life [40]: 216 h | AUC (Rattus norvegicus [42]): 17.6 uM min l-1 | half-life [45]: 144 h | half-life [46]: 88.8 min
Compound: CCN(CC)C(=S)SC1OC(CO)C(O)C(O)C1O (stereo not given)
Excretion (Rattus norvegicus [1]): 31.2 % of dose | Excretion (Rattus norvegicus [2]): 1.5 % of dose | Excretion (Rattus norvegicus [3]): 21 % of dose | Excretion (Rattus norvegicus [4]): 2.2 % of dose | DNA on filter (Rattus norvegicus [5]): 58 | Viability (Rattus norvegicus [5]): 100% | Body weight (Rattus norvegicus [6]): 140 g | Body weight (Rattus norvegicus [7]): 150 g | Formaldehyde (Rattus norvegicus [9]): 1.2 nM (mg of protein)-1 | Excretion (Rattus norvegicus [10]): 13.1 % of dose | Acetaldehyde (Rattus norvegicus [12]): 13.8 nM (mg of protein)-1 and 31.5 nM (mg of protein)-1 | Formaldehyde (Rattus norvegicus [13]): 9 nM (mg of protein)-1 | Excretion (Rattus norvegicus [17]): 1.2 % of dose | Formaldehyde (Rattus norvegicus [18]): 14.7 nM (mg of protein)-1 | Formaldehyde (Rattus norvegicus [19]): 1.5 nM (mg of protein)-1 | Formaldehyde (Rattus norvegicus [21]): 11.9 nM (mg of protein)-1 | DNA on filter (Rattus norvegicus [22]): 60 | Viability (Rattus norvegicus [22]): 82% | Formaldehyde (Rattus norvegicus [23]): 4.6 nM (mg of protein)-1 | DNA on filter (Rattus norvegicus [24]): 77 | Viability (Rattus norvegicus [24]): 106% | Acetaldehyde (Rattus norvegicus [26]): 25.9 nM (mg of protein)-1 | Acetaldehyde (Rattus norvegicus [27]): 0 nM (mg of protein)-1 | DNA on filter (Rattus norvegicus [29]): 74 | Viability (Rattus norvegicus [29]): 92% | Excretion (Rattus norvegicus [30]): 1 % of dose | Acetaldehyde (Rattus norvegicus [32]): 0 nM (mg of protein)-1 | Formaldehyde (Rattus norvegicus [34]): 6.2 nM (mg of protein)-1 | Excretion (Rattus norvegicus [37]): 34.5 % of dose | Acetaldehyde (Rattus norvegicus [39]): 10.9 nM (mg of protein)-1 | Formaldehyde (Rattus norvegicus [41]): 15 nM (mg of protein)-1 | Acetaldehyde (Rattus norvegicus [43]): 4.3 nM (mg of protein)-1 | Acetaldehyde (Rattus norvegicus [44]): 8.5 nM (mg of protein)-1
